Results as given in ChEMBL document CHEMBL1926565, “Synthesis, antiproliferative activities and telomerase inhibition evaluation of novel asymmetrical 1,2-disubstituted amidoanthraquinone derivatives” (Eur J Med Chem, 2012).

Experiments:
Assay type in all cases: functional
NCI-H460 [1] = experiment: Cytotoxicity against human NCI-H460 cells assessed as cellular growth at 10 uM
Summary of the method: (§1)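 Single-dose screen run by the NCI across its 60-human-tumour-cell-line panel; growth recorded for each cell line.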

DU-145 = experiment: Cytotoxicity against human DU145 cells assessed as cellular growth at 10 uM; summary of the method: as §1
SK-OV-3 = experiment: Anticancer activity against human SKOV3 cells
Summary of the method: (§2)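 NCI 60-human-tumour-cell-line panel. Selected analogues were first run at one dose, then some were carried into multi-dose testing. GI50 (50% growth inhibition), TGI (total growth inhibition) and LC50 (50% cell kill) were read as values interpolated where the dose–response curves cross these levels.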

HOP-62 = experiment: Anticancer activity against human HOP62 cells; summary of the method: as §2
BT-549 = experiment: Anticancer activity against human BT549 cells; summary of the method: as §2
HCC 2998 [2] = experiment: Anticancer activity against human HCC2998 cells; conditions: read-out: LC50 (the source's name); summary of the method: as §2
EKVX = experiment: Anticancer activity against human EKVX cells; summary of the method: as §2
ACHN [3] = experiment: Anticancer activity against human ACHN cells; summary of the method: as §2
SK-MEL-28 [4] = experiment: Cytotoxicity against human SK-MEL-28 cells assessed as cellular growth at 10 uM; summary of the method: as §1
A549 = experiment: Cytotoxicity against human A549 cells assessed as cellular growth at 10 uM; summary of the method: as §1
OVCAR-4 = experiment: Anticancer activity against human OVCAR4 cells; summary of the method: as §2
UACC-257 = experiment: Anticancer activity against human UACC257 cells
SF-295 = experiment: Anticancer activity against human SF295 cells; conditions: read-out: LC50 (the source's name); summary of the method: as §2
A498 [5] = experiment: Anticancer activity against human A498 cells; summary of the method: as §2
PC-3 = experiment: Anticancer activity against human PC3 cells; summary of the method: as §2
MDA-MB-231 = experiment: Anticancer activity against human MDA-MB-231 cells; summary of the method: as §2
TK-10 = experiment: Anticancer activity against human TK10 cells
SNB-75 = experiment: Cytotoxicity against human SNB75 cells assessed as cellular growth at 10 uM
NCI-H322M [6] = experiment: Anticancer activity against human NCI-H322M cells; summary of the method: as §2
SK-MEL-28 [7] = experiment: Anticancer activity against human SK-MEL-28 cells; summary of the method: as §2
IGROV-1 = experiment: Anticancer activity against human IGROV1 cells; summary of the method: as §2
SK-MEL-5 = experiment: Cytotoxicity against human SK-MEL-5 cells assessed as cellular growth at 10 uM
MDA-MB-435 = experiment: Anticancer activity against human MDA-MB-435 cells; summary of the method: as §2
SN12C = experiment: Anticancer activity against human SN12C cells; summary of the method: as §2
NCI-H322M [8] = experiment: Cytotoxicity against human NCI-H322M cells assessed as cellular growth at 10 uM; summary of the method: as §1
LOX IMVI [9] = experiment: Cytotoxicity against human LOXIMVI cells assessed as cellular growth at 10 uM; summary of the method: as §1
OVCAR-5 [10] = experiment: Cytotoxicity against human OVCAR5 cells assessed as cellular growth at 10 uM; summary of the method: as §1
RXF 393 [11] = experiment: Anticancer activity against human RXF393 cells; summary of the method: as §2
CAKI-1 = experiment: Anticancer activity against human Caki1 cells; summary of the method: as §2
HOP-92 = experiment: Cytotoxicity against human HOP92 cells assessed as cellular growth at 10 uM; summary of the method: as §1
SK-MEL-2 = experiment: Cytotoxicity against human SK-MEL-2 cells assessed as cellular growth at 10 uM; summary of the method: as §1
NCI-H460 [12] = experiment: Anticancer activity against human NCI-H460 cells; summary of the method: as §2
OVCAR-5 [13] = experiment: Anticancer activity against human OVCAR5 cells; summary of the method: as §2
OVCAR-3 = experiment: Anticancer activity against human OVCAR3 cells; summary of the method: as §2
T47D = experiment: Cytotoxicity against human T47D cells assessed as cellular growth at 10 uM
LOX IMVI [14] = experiment: Anticancer activity against human LOXIMVI cells; summary of the method: as §2
SNB-19 = experiment: Anticancer activity against human SNB19 cells; conditions: read-out: LC50 (the source's name)
Summary of the method: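 Tested by the NCI in its 60-human-tumour-cell-line panel. Dose-response curves were run, and GI₅₀ (50% growth inhibition), TGI (total growth inhibition) and LC₅₀ (50% cell killing) were read as interpolated concentrations where the curves cross those levels.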

SR = experiment: Cytotoxicity against human SR cells assessed as cellular growth at 10 uM
NCI-H226 = experiment: Cytotoxicity against human NCI-H226 cells assessed as cellular growth at 10 uM; summary of the method: as §1
K562 = experiment: Anticancer activity against human K562 cells; summary of the method: as §2
ACHN [15] = experiment: Cytotoxicity against human ACHN cells assessed as cellular growth at 10 uM; summary of the method: as §1
SW-620 = experiment: Anticancer activity against human SW620 cells
MDA-MB-468 = experiment: Anticancer activity against human MDA-MB-468 cells; summary of the method: as §2
A498 [16] = experiment: Cytotoxicity against human A498 cells assessed as cellular growth at 10 uM; summary of the method: as §1
U-251 [17] = experiment: Anticancer activity against human U251 cells
U-251 [18] = experiment: Cytotoxicity against human U251 cells assessed as cellular growth at 10 uM
UO-31 = experiment: Anticancer activity against human UO31 cells; conditions: read-out: LC50 (the source's name)
RXF 393 [19] = experiment: Cytotoxicity against human RXF393 cells assessed as cellular growth at 10 uM; summary of the method: as §1
HCC 2998 [20] = experiment: Cytotoxicity against human HCC2998 cells assessed as cellular growth at 10 uM; summary of the method: as §1
[21] = read-out: LC50 (the source's name)

## Cc1ccc(C(=O)Nc2c(NC(=O)CCl)ccc3c2C(=O)c2ccccc2C3=O)cc1
NCI-H460 [1]
  Activity: 95.65%
DU-145
  Activity: -97.56%
SK-OV-3
  GI50: 13.2 µM
  TGI: 35.9 µM
SK-OV-3; [21]
  CC50: > 50 µM
HOP-62
  GI50: 2.97 µM
  LC50 (50% cell kill): 24.4 µM
  TGI: 9.49 µM
BT-549
  GI50: 2.58 µM
  TGI: 16.3 µM
BT-549; [21]
  CC50: > 50 µM
HCC 2998 [2]
  CC50: 29.4 µM
EKVX
  GI50: 1.98 µM
  TGI: 14.9 µM
EKVX; [21]
  CC50: > 50 µM
ACHN [3]
  GI50: 7.18 µM
  TGI: 14.3 µM
ACHN [3]; [21]
  CC50: 28.6 µM
SK-MEL-28 [4]
  Activity: -31.94%
A549
  Activity: -81.71%
OVCAR-4
  GI50: 5.52 µM
  TGI: 12 µM
OVCAR-4; [21]
  CC50: 25.9 µM
UACC-257
  GI50: 1.61 µM
  TGI: 6.27 µM
UACC-257; [21]
  CC50: 24.3 µM
SF-295
  CC50: 42.2 µM
A498 [5]
  GI50: 9.87 µM
  TGI: 22.5 µM
A498 [5]; [21]
  CC50: > 50 µM
PC-3
  GI50: 6.54 µM
  TGI: 15.4 µM
PC-3; [21]
  CC50: 36.5 µM
MDA-MB-231
  GI50: 6.51 µM
  TGI: > 50 µM
MDA-MB-231; [21]
  CC50: > 50 µM
TK-10
  GI50: 2.34 µM
  TGI: 4.94 µM
TK-10; [21]
  CC50: 29.2 µM
SNB-75
  Activity: 6.31%
NCI-H322M [6]
  GI50: 3.76 µM
  LC50 (50% cell kill): 45.4 µM
  TGI: 13.7 µM
SK-MEL-28 [7]
  GI50: 7.63 µM
  TGI: 15.2 µM
SK-MEL-28 [7]; [21]
  CC50: 30.1 µM
IGROV-1
  GI50: 5.6 µM
  TGI: 17 µM
IGROV-1; [21]
  CC50: > 50 µM
SK-MEL-5
  Activity: -98.72%
MDA-MB-435
  GI50: 5.73 µM
  TGI: 19.5 µM
MDA-MB-435; [21]
  CC50: > 50 µM
SN12C
  GI50: 1.22 µM
  TGI: 3.66 µM
SN12C; [21]
  CC50: > 50 µM
NCI-H322M [8]
  Activity: 95.05%
LOX IMVI [9]
  Activity: -57.05%
OVCAR-5 [10]
  Activity: 109.55%
RXF 393 [11]
  GI50: 7.84 µM
  TGI: 16.5 µM
RXF 393 [11]; [21]
  CC50: 34.6 µM
CAKI-1
  GI50: 6.87 µM
  TGI: 15.2 µM
CAKI-1; [21]
  CC50: 33.7 µM
HOP-92
  Activity: -68.77%
SK-MEL-2
  Activity: 52%
NCI-H460 [12]
  GI50: 5.81 µM
  LC50 (50% cell kill): 34.1 µM
  TGI: 14.1 µM
OVCAR-5 [13]
  GI50: 11.3 µM
  TGI: 19.2 µM
OVCAR-5 [13]; [21]
  CC50: 32.7 µM
OVCAR-3
  GI50: 1.35 µM
  TGI: 3.54 µM
OVCAR-3; [21]
  CC50: 15.2 µM
T47D
  Activity: -49.46%
LOX IMVI [14]
  GI50: 0.78 µM
  TGI: 1.84 µM
LOX IMVI [14]; [21]
  CC50: 4.29 µM
SNB-19
  CC50: 27.6 µM
SR
  Activity: -19.84%
NCI-H226
  Activity: -25.3%
K562
  GI50: 1.87 µM
  LC50 (50% net cell kill): > 50 µM
  TGI: 4.04 µM
ACHN [15]
  Activity: 21.92%
SW-620
  GI50: 1.87 µM
  TGI: 9.31 µM
SW-620; [21]
  CC50: > 50 µM
MDA-MB-468
  GI50: 0.83 µM
  TGI: 1.82 µM
MDA-MB-468; [21]
  CC50: 3.98 µM
A498 [16]
  Activity: 123.78%
U-251 [17]
  GI50: 1.8 µM
  TGI: 6.83 µM
U-251 [17]; [21]
  CC50: 30.2 µM
U-251 [18]
  Activity: -44.02%
UO-31
  CC50: 41.3 µM

## Cc1ccc(C(=O)Nc2c(NC(=O)CN3CCCC3)ccc3c2C(=O)c2ccccc2C3=O)cc1
NCI-H460 [1]
  Activity: 61.05%
RXF 393 [19]
  Activity: 63.8%
DU-145
  Activity: 91.52%
SK-MEL-28 [4]
  Activity: 92.18%
A549
  Activity: 84.88%
SNB-75
  Activity: 66.03%
SK-MEL-5
  Activity: 61.74%
NCI-H322M [8]
  Activity: 82.5%
LOX IMVI [9]
  Activity: 80.62%
OVCAR-5 [10]
  Activity: 102.31%
HOP-92
  Activity: 59.33%
SK-MEL-2
  Activity: 102.17%
T47D
  Activity: 44.33%
NCI-H226
  Activity: 90.22%
HCC 2998 [20]
  Activity: 84.6%
ACHN [15]
  Activity: 82.23%
A498 [16]
  Activity: 68.12%
U-251 [18]
  Activity: 82.17%
